# Data reported in ChEMBL document CHEMBL2331324, “Synthesis and biological evaluation of guanidino analogues of roscovitine” (Eur J Med Chem, 2013).
# Assays:
# [1] = test system: MCF7; test: Cytotoxicity against human MCF7 cells assessed as inhibition of cell viability after 72 hrs by calcien AM dye based fluorescence analysis; type: functional; conditions: MCF7, 72 h
# Procedure, shortened: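 MCF7 cells grown in DMEM with 10% FBS, 2 mM glutamine, penicillin and streptomycin at 37 °C and 5% CO2. About 10,000 cells per well, left 4 h, then a concentration range added in triplicate, DMSO ≤0.5% final. After 72 h, 1 µg/ml calcein AM (final) for 1 h; fluorescence read at 485/538 nm. Viability given as % of control; IC50 read graphically from dose-response curves; mean of ≥3 independent experiments.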
# [2] = target: Aurora kinase A/B (Homo sapiens) (UniProt Q96GD4+O14965); test: Activity at Aurora kinase A/B in human MCF7 cells assessed as histone H3 phosphorylation at Ser10 at 100 uM after 24 hrs by flow cytometry relative to untreated control; type: cell-based
# Procedure, shortened: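 Flow cytometry on MCF7 cells exposed 24 h to 100 µM. About one million cells fixed in 90% methanol, rehydrated, and labelled with primary antibody to pH3 Ser10, then an Alexa Fluor 488 secondary. Alexa read at 488/525 nm (ex/em). The value is the fraction of pH3-positive cells in treated cultures divided by that in untreated control.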
# [3] = test system: MCF7; test: Cell cycle arrest in human MCF7 cells assessed as accumulation of cells in G2+M phase at 100 uM after 24 hrs by propidium iodide staining based flow cytometry relative to untreated control; type: functional
# Procedure, shortened: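 Flow cytometry on MCF7 cells given 100 µM for 24 h. About one million cells fixed in 90% methanol and rehydrated. DNA stained with propidium iodide, read at 488/575 nm (ex/em). The value is the G2+M fraction of treated cells divided by the G2+M fraction of untreated control cells.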
# [4] = target: Cyclin-dependent kinase 2/cyclin E1 (Homo sapiens, UniProt P24941); test: Inhibition of recombinant CDK2/cyclin E (unknown origin) using histone H1 as substrate in presence of [gamma-33P]ATP; type: protein-complex assay
# [5] = target: Cyclin-dependent kinase 1/cyclin B1 (Homo sapiens, UniProt P06493); test: Inhibition of recombinant CDK1/cyclin B (unknown origin) using histone H1 as substrate in presence of [gamma-33P]ATP; type: protein-complex assay
# [6] = test system: MCF7; test: Ratio of compound IC50 to roscovitine IC50 for human MCF7 cells after 72 hrs by calcien AM dye based fluorescence analysis; type: functional
# [7] = target: Cyclin-dependent kinase 2/cyclin E1 (Homo sapiens) (UniProt P24864+P24941); test: Ratio of compound IC50 to roscovitine IC50 for recombinant CDK2/cyclin E (unknown origin); type: protein-complex assay
# [8] = target: Cyclin-dependent kinase 1/cyclin B1 (Homo sapiens) (UniProt P06493+P14635); test: Ratio of compound IC50 to roscovitine IC50 for recombinant CDK1/cyclin B (unknown origin); type: protein-complex assay
# Chain of Cyclin-dependent kinase 1/cyclin B1 (Homo sapiens) (P06493 whole entry, looked up): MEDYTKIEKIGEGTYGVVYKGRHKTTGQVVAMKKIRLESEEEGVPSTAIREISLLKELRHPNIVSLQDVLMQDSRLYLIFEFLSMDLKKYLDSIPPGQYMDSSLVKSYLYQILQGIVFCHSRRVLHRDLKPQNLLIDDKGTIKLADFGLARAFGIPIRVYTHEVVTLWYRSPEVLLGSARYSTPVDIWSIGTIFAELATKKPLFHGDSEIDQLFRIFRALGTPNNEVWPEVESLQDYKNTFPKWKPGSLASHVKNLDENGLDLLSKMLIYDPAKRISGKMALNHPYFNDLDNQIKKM
# Chain of Cyclin-dependent kinase 1/cyclin B1 (Homo sapiens) (P14635 whole entry, looked up): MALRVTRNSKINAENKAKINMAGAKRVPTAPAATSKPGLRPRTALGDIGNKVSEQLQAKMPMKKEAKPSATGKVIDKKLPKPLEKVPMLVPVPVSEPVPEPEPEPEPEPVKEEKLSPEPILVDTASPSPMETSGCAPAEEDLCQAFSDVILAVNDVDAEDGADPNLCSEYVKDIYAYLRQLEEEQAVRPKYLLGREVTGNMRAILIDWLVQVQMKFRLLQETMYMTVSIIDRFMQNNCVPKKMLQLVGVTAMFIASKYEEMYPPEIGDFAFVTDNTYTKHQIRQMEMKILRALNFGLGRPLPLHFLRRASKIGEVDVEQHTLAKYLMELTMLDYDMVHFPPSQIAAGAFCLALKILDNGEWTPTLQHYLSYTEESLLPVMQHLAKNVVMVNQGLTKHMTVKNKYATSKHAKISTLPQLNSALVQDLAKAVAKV
# Chain of Cyclin-dependent kinase 1/cyclin B1 (P06493 whole entry): as the sequence (P06493 whole entry, looked up) above
# Chain of Cyclin-dependent kinase 1/cyclin B1 (P14635 whole entry, further chain): as the sequence (P14635 whole entry, looked up) above
# Chain of Aurora kinase A/B (Homo sapiens) (O14965 whole entry, looked up): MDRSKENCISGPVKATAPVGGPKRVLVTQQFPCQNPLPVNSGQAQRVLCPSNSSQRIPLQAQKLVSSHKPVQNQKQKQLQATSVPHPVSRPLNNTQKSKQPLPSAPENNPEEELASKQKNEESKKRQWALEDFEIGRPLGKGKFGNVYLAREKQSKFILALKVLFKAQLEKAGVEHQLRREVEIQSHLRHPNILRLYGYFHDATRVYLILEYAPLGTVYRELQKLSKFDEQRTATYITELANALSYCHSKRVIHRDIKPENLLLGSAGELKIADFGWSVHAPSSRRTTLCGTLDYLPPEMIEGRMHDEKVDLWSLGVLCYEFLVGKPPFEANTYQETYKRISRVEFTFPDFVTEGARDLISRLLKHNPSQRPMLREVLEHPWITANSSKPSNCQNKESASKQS
# Chain of Aurora kinase A/B (Homo sapiens) (Q96GD4 whole entry, looked up): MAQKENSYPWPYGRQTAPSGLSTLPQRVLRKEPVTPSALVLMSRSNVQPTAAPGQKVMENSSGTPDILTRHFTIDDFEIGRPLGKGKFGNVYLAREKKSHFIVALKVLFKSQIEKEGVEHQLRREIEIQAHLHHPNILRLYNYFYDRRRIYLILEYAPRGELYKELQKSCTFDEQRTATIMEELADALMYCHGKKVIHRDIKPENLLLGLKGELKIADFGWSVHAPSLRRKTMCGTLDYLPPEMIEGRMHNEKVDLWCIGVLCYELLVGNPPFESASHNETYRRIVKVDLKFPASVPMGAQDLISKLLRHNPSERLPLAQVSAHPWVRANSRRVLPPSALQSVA
SMILES,Ratio [2],IC50 [4] [µM],IC50 [5] [µM],Ratio IC50 [7],Ratio IC50 [8],IC50 [1] [µM],Ratio [3],Ratio IC50 [6]
CC[C@H](CO)Nc1nc(NCc2ccccc2)c2ncn(C(C)C)c2n1 [SELICICLIB],,,,,,20.2,,
CC(C)n1cnc2c(NC(=N)N)nc(N3CCC[C@H]3CO)nc21,0.11,0.16,1.5,,,6.2,1.7,
CCn1cnc2c(NC(=N)N)nc(N)nc21,0.1,1.7,12.6,5,5,54.3,1.6,2
CC(C)n1cnc2c(NC(=N)N)nc(NCCCO)nc21,0.18,0.18,4.1,,,8.8,2.5,
CC(C)n1cnc2c(NC(=N)N)nc(OC[C@H]3CCCN3)nc21,,23.6,81.5,,,> 100,1.3,
CC(C)n1cnc2c(NC(=N)N)nc(NCCCCCCO)nc21,0.33,1.6,4.2,,,5.2,2,
CC[C@H](N)COc1nc(NC(=N)N)c2ncn(C(C)C)c2n1,0.07,6.2,8.1,,,16.3,1.5,
CC(C)Cn1cnc2c(NC(=N)N)nc(N)nc21,7,66.5,> 100,,,96.6,3.5,
N=C(N)Nc1nc(N)nc2c1ncn2CCN,,> 100,> 50,,,> 100,1,
CC[C@@H](N)COc1nc(NC(=N)N)c2ncn(C(C)C)c2n1,1.08,13.3,47.6,,,> 100,0.8,
[N-]=[N+]=NCCn1cnc2c(NC(=N)N)nc(N)nc21,,74.9,> 100,,,> 100,1.4,
CCCn1cnc2c(NC(=N)N)nc(N)nc21,6.71,10.7,55.9,,,36.5,4,
N=C(N)Nc1nc(N)nc2c1ncn2CCO,,> 100,> 100,,,> 100,0.9,
CC(C)n1cnc2c(NC(=N)N)nc(NCCO)nc21,0.15,0.82,15.1,,,12.4,2.9,

# Continued, in another order:
Ratio [2],IC50 [4] [µM],IC50 [5] [µM],Ratio IC50 [7],Ratio IC50 [8],SMILES,IC50 [1] [µM],Ratio [3],Ratio IC50 [6]
0.17,0.5,6.4,,,CC(C)n1cnc2c(NC(=N)N)nc(NC3CC3)nc21,5.4,2.4,
0.81,6.8,38.2,,,Cn1cnc2c(NC(=N)N)nc(N)nc21,> 100,1.5,
,> 100,> 100,,,N=C(N)Nc1nc(N)nc2c1ncn2CC(F)(F)F,> 100,0.8,
0.1,0.67,6.2,,,CC(C)n1cnc2c(NC(=N)N)nc(N3CCC[C@@H]3CO)nc21,20.4,2,
0.18,1.3,14.8,5,5,CC(C)n1cnc2c(NC(=N)N)nc(N)nc21,97.2,2,4
0.39,8,15.6,,,CC(C)[C@@H](N)COc1nc(NC(=N)N)c2ncn(C(C)C)c2n1,79.4,2.1,
,> 100,> 100,,,Cn1cnc2c(NC(=N)N)ncnc21,> 100,1,
,> 100,> 100,,,CN(C)c1nc(N)nc2c1ncn2CCN=[N+]=[N-],> 100,1,
0.13,0.14,2,,,CC(C)[C@H](CO)Nc1nc(NC(=N)N)c2ncn(C(C)C)c2n1,10.5,2.3,
,22.2,64.9,,,CC(C)n1cnc2c(N)nc(N)nc21,> 100,0.9,
0.8,25.2,> 100,,,CC(C)n1cnc2c(NC(=N)N)nc(OC[C@@H]3CCCN3)nc21,> 100,1.7,
0.09,0.071,1.1,,,CC(C)[C@@H](CO)Nc1nc(NC(=N)N)c2ncn(C(C)C)c2n1,2.1,1.8,
0.09,1.8,1.1,,,CC(C)[C@H](N)COc1nc(NC(=N)N)c2ncn(C(C)C)c2n1,3.4,1.7,
,7.9,37.5,,,CCn1cnc2c(N)nc(N)nc21,> 100,1.2,
